“Also recorded” adds a separate entry of the source. Read-outs that look alike come from different tables or passages of the source.
Legend:
hM1 [1] = biological target: T1, hM1 (Homo sapiens, UniProt P11229); format: cell-based; settings: for M1 PAM activity in words (relative to 14 or comparators): hM1-CHO
T1 sequence (P11229 1-460): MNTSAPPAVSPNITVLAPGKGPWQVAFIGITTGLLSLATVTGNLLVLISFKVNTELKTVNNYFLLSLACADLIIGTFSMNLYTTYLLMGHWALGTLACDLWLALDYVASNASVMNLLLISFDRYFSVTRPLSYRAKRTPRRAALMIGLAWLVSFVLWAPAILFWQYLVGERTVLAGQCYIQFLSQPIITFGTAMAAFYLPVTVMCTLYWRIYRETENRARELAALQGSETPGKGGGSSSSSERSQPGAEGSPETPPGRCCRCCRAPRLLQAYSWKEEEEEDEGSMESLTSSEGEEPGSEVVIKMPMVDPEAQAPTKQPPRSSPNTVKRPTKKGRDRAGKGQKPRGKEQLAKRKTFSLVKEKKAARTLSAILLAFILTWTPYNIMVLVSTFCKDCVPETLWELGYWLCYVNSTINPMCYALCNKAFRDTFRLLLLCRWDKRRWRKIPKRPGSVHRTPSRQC
How it was run: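 Calcium mobilization in CHO cells expressing human M1, with a fixed EC20 concentration of acetylcholine present. Read-outs are EC50, pEC50 and ACh Max. Values are means of three independent experiments, each run in triplicate. Fold changes are expressed against a racemic reference compound.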

[2] = Metabolite identification studies; format: in vitro ADME
NR1 knock-down mice = settings: cited from earlier work
M1 = settings: cells and native systems; cited from earlier work
[3] = rats; cited from earlier work
[4] = non-human primates; cited from earlier work
[5] = tested on: cognitive deficits induced by risperidone; settings: cited from earlier work
[6] = mice; cited from earlier work
M2 = settings: read-out: M2 EC50; selectivity; cited from earlier work
M4 = settings: read-out: M4 EC50; selectivity; cited from earlier work
[7] = Predicted hepatic clearance, human; format: in vitro ADME
M3 = settings: read-out: M3 EC50; selectivity; cited from earlier work
M5 = settings: read-out: M5 EC50; selectivity; cited from earlier work
hM1 [8] = biological target: T1, hM1; settings: reference compound, racemate of 7; cited from earlier work

## O=C(N[C@H]1CCC[C@@H]1O)C1CN(Cc2ccc(-n3cccn3)cc2)c2ccccc2O1 (some centres unmarked) [25b]
hM1 [1]
  M1 PAM activity in words (relative to 14 or comparators): comparable activity

## O=C(NC1CCOCC1)C1CN(Cc2ccc(-n3cccn3)cc2)c2ccccc2O1 (centres unmarked) [25d]
hM1 [1]; relative to pyran homolog 25c
  Fold loss in M1 PAM activity on deletion of the hydroxyl group on the pyran ring: ~ 34 fold

## NC1CCCCC1NC(=O)C1CN(Cc2ccc(-n3cccn3)cc2)c2ccccc2O1 (centres unmarked) [25e]
hM1 [1]
  M1 PAM activity in words (relative to 14 or comparators): retained reasonable M1 PAM activity

## O=C(N[C@H]1CCCCC1=O)C1CN(Cc2ccc(-n3cccn3)cc2)c2ccccc2O1 (some centres unmarked) [25f]
hM1 [1]
  M1 PAM activity in words (relative to 14 or comparators): retained reasonable M1 PAM activity

## O=C(Nc1ncccc1O)C1CN(Cc2ccc(-n3cccn3)cc2)c2ccccc2O1 (centres unmarked) [25j]
hM1 [1]
  M1 PAM activity in words (relative to 14 or comparators): equipotent to 14
[2]
  Route of metabolism: amide hydrolysis by esterases liberating 27

## Cn1nccc1-c1ccc(CN2CC(C(=O)N[C@H]3CCCC[C@@H]3O)Oc3ccccc32)cn1 (some centres unmarked) [28 k]
hM1 [1]
  M1 PAM activity in words (relative to 14 or comparators): active

## O=C(N[C@H]1CCCC[C@@H]1O)C1CN(Cc2ccc(-n3cccc3)nc2)c2ccccc2O1 (some centres unmarked) [28j]
hM1 [1]
  M1 PAM activity in words (relative to 14 or comparators): increase in M1 PAM potency

## Cn1cc(-c2ccc(Cn3cc(C(=O)N[C@H]4CCCC[C@@H]4O)c4c(F)cc(F)cc43)cn2)cn1 [compound 6]
NR1 knock-down mice
  Efficacy in NR1 knock-down mice: robust efficacy

## O=C(N[C@H]1CCCC[C@@H]1O)[C@H]1CN(Cc2ccc(-n3cccn3)cc2)c2ccccc2O1 [compound 7]
M1
  M1 agonism: devoid of M1 agonism; also recorded: devoid of agonist activity in native systems
[3]
  Cholinergic toxicity: devoid of cholinergic toxicity
[4]
  Cholinergic toxicity: devoid of cholinergic toxicity
[5]
  Reversal of cognitive deficits induced by atypical antipsychotics: reverse the cognitive deficits induced by atypical antipsychotics
[6]
  Cholinergic toxicity: devoid of cholinergic toxicity

## O=C(N[C@H]1CCCC[C@@H]1O)C1CN(Cc2ccc(-n3cccn3)cc2)c2ccccc2O1 (some centres unmarked) [compound 14]
M2
  EC50: > 30 µM
M4
  EC50: > 30 µM
[7]
  Predicted hepatic clearance CLhep, human: 11.1 mL/min/kg
M3
  EC50: > 30 µM
[2]
  Route of metabolism: P450-mediated debenzylation to afford 26
M5
  EC50: > 30 µM
hM1 [8]
  M1 pEC50: 6.10 ± 0.13

## O=C(N[C@H]1CCCC[C@@H]1O)C1Cc2ccccc2N(Cc2ccc(-n3cccn3)cc2)C1 (some centres unmarked) [compound 15]
hM1 [1]
  M1 PAM activity in words (relative to 14 or comparators): essentially equipotent to 14

## O=C(N[C@H]1CCCC[C@@H]1O)C1CN(Cc2ccc(-n3cccn3)nc2)c2ccccc2O1 (some centres unmarked) [compound 18]
hM1 [1]
  M1 PAM activity in words (relative to 14 or comparators): equipotent to 14

## O=C(N[C@H]1CCCC[C@@H]1O)C1CN(Cc2ccc(-n3cccn3)cc2)c2c(F)cccc2O1 (some centres unmarked) [compound 21]
hM1 [1]; relative to 14
  Fold decrease in M1 PAM activity relative to 14: ~ 3 fold

## O=C(N[C@H]1CCCC[C@@H]1O)C1CN(Cc2ccc(-n3cccn3)cc2)c2cc(F)ccc2O1 (some centres unmarked) [compound 22]
hM1 [1]; relative to 14
  Fold increase in M1 PAM potency relative to 14: ~ 3 fold

## O=C(N[C@H]1CCCC[C@@H]1O)C1CN(Cc2ccc(-n3cccn3)cc2)c2cccc(F)c2O1 (some centres unmarked) [compound 24]
hM1 [1]; relative to 14
  Fold increase in M1 PAM potency relative to 14: ~7 fold
